Series [1] deals with cAMP-dependent protein kinase (PKA) (Homo sapiens, UniProt P22694+P17612+P22612). The experiment in a line: Inhibition of PKA. The series is classed as protein assay.
Series [2] addresses T1, Tyrosine-protein kinase ZAP-70 (Homo sapiens, UniProt P43403).
T1 sequence (P43403 whole entry): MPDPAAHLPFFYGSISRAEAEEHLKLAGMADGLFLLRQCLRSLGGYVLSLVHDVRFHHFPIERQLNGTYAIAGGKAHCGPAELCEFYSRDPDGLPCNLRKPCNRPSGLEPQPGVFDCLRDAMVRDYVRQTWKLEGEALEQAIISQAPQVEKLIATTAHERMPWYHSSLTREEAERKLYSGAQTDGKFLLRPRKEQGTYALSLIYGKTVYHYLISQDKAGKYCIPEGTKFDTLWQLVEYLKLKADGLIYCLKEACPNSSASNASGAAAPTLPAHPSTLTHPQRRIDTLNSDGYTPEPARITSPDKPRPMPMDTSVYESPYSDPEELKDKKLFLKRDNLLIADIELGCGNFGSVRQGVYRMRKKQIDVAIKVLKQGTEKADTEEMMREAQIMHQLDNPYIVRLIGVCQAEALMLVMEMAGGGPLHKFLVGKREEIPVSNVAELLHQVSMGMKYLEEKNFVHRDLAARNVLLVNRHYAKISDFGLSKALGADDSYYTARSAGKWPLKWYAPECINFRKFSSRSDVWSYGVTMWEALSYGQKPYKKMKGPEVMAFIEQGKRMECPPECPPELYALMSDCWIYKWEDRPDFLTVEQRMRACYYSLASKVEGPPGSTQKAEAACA
The experiment in a line: Inhibition of Zap70.

The subject of series [3] is Mus musculus. Nature of the series: Inhibition of LPS-induced TNFalpha release in po dosed BALB/c mouse after 90 mins. In kind it is functional. As to conditions: 1.5 h. In a few lines: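 Female BALB/c mice, 6–8 weeks old. Compound in 100% PEG 300 given by oral gavage 30 min before ip LPS (0.1 mL of 10 μg/mL in PBS). Blood was taken 90 min after LPS and serum TNF-α measured by ELISA. Mean ± SD, n = 8 mice per group.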

The target in series [4] is Mitogen-activated protein kinase 14 (Homo sapiens, UniProt Q16539). The experiment in a line: Inhibition of human p38-alpha expressed in Escherichia coli.
Mitogen-activated protein kinase 14, sequence (Q16539 whole entry): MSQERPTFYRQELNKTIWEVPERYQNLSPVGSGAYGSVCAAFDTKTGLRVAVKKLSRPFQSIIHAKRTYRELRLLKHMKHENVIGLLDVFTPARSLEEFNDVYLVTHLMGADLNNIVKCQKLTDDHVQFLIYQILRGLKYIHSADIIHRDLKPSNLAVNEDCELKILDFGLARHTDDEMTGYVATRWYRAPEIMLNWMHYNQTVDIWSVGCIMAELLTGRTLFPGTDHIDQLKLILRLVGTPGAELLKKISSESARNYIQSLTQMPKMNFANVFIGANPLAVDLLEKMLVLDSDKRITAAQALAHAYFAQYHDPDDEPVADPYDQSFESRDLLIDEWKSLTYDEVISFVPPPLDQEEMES
For series [5], the system named is PBMC. The experiment in a line: Inhibition of LPS-induced TNFalpha production in human PBMC by ELISA. In kind it is functional, cell-based. An outline of the steps: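 PBMC from healthy donors, isolated on ficoll, plated at 1×10^6 cells/mL in RPMI with 10% FBS. Compound was preincubated for 30 min, then cells were stimulated with 25 ng/mL LPS (final) for 6 h at 37 °C, 5% CO2. Supernatant TNF-α was measured by ELISA.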
A general note: ELISA stands for enzyme-linked immunosorbent assay.

Series [6] relates to Rattus norvegicus. The experiment in a line: Suppression of paw swelling in adjuvant arthritis Lewis rat model at 50 mg/kg, po BID.
A short description of series [7]: Bioavailability in mouse. As to conditions: in vivo. The series is classed as ADME, organism-based.
Series [8] deals with Liver microsomes. The experiment in a line: Metabolic stability in human liver microsomes. The series is classed as ADME, Microsome. For orientation: Microsomes from liver hold many membrane-bound enzymes, among them those of drug oxidation.
Series [9] deals with Protein kinase C alpha type (Homo sapiens, UniProt P17252). The experiment in a line: Inhibition of PKCalpha.
The target in series [10] is Tyrosine-protein kinase Lck (Homo sapiens, UniProt P06239). The experiment in a line: Inhibition of LCK.
Tyrosine-protein kinase Lck, sequence (P06239 whole entry): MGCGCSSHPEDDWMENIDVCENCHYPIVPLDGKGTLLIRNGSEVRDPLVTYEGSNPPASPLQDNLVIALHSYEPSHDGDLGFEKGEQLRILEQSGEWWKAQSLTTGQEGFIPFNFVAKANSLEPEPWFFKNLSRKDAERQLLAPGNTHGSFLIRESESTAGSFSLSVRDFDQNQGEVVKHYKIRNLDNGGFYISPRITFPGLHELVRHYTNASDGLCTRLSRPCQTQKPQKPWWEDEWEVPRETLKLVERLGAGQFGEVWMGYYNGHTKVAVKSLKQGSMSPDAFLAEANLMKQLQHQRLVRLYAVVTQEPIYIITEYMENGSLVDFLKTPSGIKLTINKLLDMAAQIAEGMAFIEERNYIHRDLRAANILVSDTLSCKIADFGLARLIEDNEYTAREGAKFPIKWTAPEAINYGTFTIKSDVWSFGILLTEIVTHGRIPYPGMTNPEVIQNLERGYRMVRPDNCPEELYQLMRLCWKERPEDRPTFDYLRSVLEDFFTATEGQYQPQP

As usually defined, the IC50 is the concentration at which inhibition is half-maximal. What is called pIC50 is the negative decadic logarithm of the IC50, by convention in mol/L. Read a high pIC50 as a low IC50. The ED50 is the midpoint of the dose-response relation. A low value points to an effect at a small dose. Broadly, the bioavailability is the share of a dose that reaches the circulation, judged against a reference dose that is usually intravenous.

pIC50: −log10 of the molar value.

In turn, `CONC(=O)c1ccc(C)c(Nc2nc(N(C)CC(C)(C)C)nc(N3CCCN(C)CC3)n2)c1` registered an IC50 in [1] above 10 µM. Moreover, the pIC50 in series [2] was below 4.30; in [4], 7.36; in series [5] it was 8.34; in series [9], below 5.00; in [10] it was below 5.00. The compound also yielded an ED50 in [3] of 3 mg/kg. For the same compound, in series [6], the Activity was found to be 50%. In series [7], this compound displayed a bioavailability of 8%. The Stability in [8] was 0.2 nmol/mg/min.

Values taken from ChEMBL document CHEMBL1149254, “The discovery of orally active triaminotriazine aniline amides as inhibitors of p38 MAP kinase” (J Med Chem, 2004).
